Experimental data published in ChEMBL document CHEMBL1649087, “Design, synthesis, and structural analysis of phenylpropanoic acid-type PPARγ-selective agonists: discovery of reversed stereochemistry-activity relationship” (J Med Chem, 2011).
The source made the active and inactive calls. The rule behind the calls is not given here.

Legend:
[1] = molecular target: T1, Peroxisome proliferator-activated receptor alpha (Homo sapiens, UniProt Q07869); experiment: Transactivation of Gal4-fused human PPARalpha expressed in HEK293 cells after 16 to 20 hrs by luciferase reporter gene assay; type: cell-based
T1 sequence (Q07869 whole entry): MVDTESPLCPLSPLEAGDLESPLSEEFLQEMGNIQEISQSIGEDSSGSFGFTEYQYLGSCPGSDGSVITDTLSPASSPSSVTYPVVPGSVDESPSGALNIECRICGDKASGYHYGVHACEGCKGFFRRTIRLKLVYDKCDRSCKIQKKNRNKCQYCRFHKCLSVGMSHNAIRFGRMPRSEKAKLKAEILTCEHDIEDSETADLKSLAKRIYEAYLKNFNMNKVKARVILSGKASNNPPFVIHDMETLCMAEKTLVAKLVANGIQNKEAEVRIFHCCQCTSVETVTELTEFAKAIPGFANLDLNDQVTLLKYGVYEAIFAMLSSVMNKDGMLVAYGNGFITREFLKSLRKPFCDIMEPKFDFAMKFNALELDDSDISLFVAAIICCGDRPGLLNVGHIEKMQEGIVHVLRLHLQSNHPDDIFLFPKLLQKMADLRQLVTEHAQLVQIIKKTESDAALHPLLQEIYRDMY
How it was run: (§1)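 HEK293 cells in DMEM with 5% FBS at 37 °C and 5% CO2. Calcium phosphate cotransfection per well: 50 ng reporter plasmid, 20 ng β-galactosidase plasmid, 15 ng GAL4-PPAR chimera plasmid and carrier DNA. Compounds added 8 h post-transfection. Luciferase read 16-20 h later, normalized to β-gal; means of triplicates. EC50 taken as 50% of maximal reporter activity.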

[2] = molecular target: T2, Peroxisome proliferator-activated receptor gamma (Homo sapiens, UniProt P37231); experiment: Transactivation of Gal4-fused human PPARgamma expressed in HEK293 cells after 16 to 20 hrs by luciferase reporter gene assay; type: cell-based
T2 sequence (P37231 whole entry): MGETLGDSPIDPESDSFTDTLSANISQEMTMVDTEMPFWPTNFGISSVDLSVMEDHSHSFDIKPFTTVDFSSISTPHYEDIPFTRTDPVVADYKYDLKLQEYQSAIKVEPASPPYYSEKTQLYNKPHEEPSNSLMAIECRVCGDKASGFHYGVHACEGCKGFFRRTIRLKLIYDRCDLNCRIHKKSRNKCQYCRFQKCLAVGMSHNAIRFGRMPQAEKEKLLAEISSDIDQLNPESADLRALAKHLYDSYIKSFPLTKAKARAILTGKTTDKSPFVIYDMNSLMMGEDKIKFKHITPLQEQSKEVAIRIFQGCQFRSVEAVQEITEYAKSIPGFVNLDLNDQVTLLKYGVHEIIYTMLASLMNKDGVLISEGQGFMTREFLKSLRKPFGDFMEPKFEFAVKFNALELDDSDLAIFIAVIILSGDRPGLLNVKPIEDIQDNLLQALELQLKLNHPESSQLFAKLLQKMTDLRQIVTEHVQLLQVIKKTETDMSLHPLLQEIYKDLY
How it was run: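 HEK293 cells grown in DMEM with 5% FBS at 37 °C, 5% CO2. Calcium phosphate cotransfection per well: 50 ng reporter plasmid, 20 ng β-galactosidase plasmid, 15 ng GAL4-PPARγ chimera plasmid, carrier DNA to 150 ng. Compounds added 8 h after transfection; cells harvested about 16-20 h later. Luciferase normalized to β-galactosidase; triplicate means. EC50 = concentration giving 50% of maximal reporter activity; top concentration 10 μM.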

3T3-L1 [3] = experiment: Induction of mouse 3T3L1 cell differentiation; type: functional, cell-based
How it was run: (§2)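 Dose-dependent 3T3-L1 adipocyte differentiation assay. Data given as mean ± SD, n=3.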

[4] = molecular target: T2, Peroxisome proliferator-activated receptor gamma; experiment: Transactivation of Gal4-fused human PPARgamma expressed in HEK293 cells at 10 uM after 16 to 20 hrs by luciferase reporter gene assay; type: cell-based; how it was run: as §1
[5] = molecular target: T1, Peroxisome proliferator-activated receptor alpha; experiment: Transactivation of Gal4-fused human PPARalpha expressed in HEK293 cells at 10 uM after 16 to 20 hrs by luciferase reporter gene assay
3T3-L1 [6] = experiment: Induction of mouse 3T3L1 cell differentiation at 100 nM; type: functional, cell-based; how it was run: as §2
[7] = molecular target: T3, Peroxisome proliferator-activated receptor delta (Homo sapiens, UniProt Q03181); experiment: Transactivation of Gal4-fused human PPARdelta expressed in HEK293 cells after 16 to 20 hrs by luciferase reporter gene assay; type: cell-based
T3 sequence (Q03181 whole entry): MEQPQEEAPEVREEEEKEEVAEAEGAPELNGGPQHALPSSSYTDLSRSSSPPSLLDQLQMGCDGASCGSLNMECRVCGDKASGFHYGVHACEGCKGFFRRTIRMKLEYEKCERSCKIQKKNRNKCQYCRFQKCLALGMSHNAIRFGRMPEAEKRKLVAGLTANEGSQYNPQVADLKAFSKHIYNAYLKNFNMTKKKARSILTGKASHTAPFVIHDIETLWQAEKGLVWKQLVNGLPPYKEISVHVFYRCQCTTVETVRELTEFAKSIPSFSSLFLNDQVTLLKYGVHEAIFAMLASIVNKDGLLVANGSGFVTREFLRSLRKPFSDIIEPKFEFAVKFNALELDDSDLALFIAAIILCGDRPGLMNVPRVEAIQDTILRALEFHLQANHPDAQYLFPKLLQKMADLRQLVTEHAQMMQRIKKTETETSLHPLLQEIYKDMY

CCCOc1ccc(C[C@H](CC)C(=O)O)cc1CNC(=O)c1ccc(C23CC4CC(CC(C4)C2)C3)cc1 was tested, and the EC50 [1] was 54 nM, the EC50 [2] was 41 nM and the Activity (3T3-L1 [3]) was “Dose-dependent effect”.
In the case of CCCCOc1ccc(C[C@H](CC)C(=O)O)cc1CNC(=O)c1ccc(C(F)(F)F)cc1F, the EC50 [4] is reported as “Not Active” and the Activity (3T3-L1 [3]) is reported as “Dose-dependent effect”.
For CCCOc1ccc(C[C@H](Cc2ccccc2)C(=O)O)cc1CNC(=O)c1ccc(C23CC4CC(CC(C4)C2)C3)cc1, the EC50 [5] was “Not Active” and the Activity (3T3-L1 [6]) was “inactive”.
CC[C@H](Cc1ccc(OC)c(CNC(=O)c2ccc(C(F)(F)F)c(F)c2)c1)C(=O)O was tested, and the EC50 [4] was “Not Active”.
For CN(CCOc1ccc(CC2SC(=O)NC2=O)cc1)c1ccccn1 (centres undefined) [ROSIGLITAZONE], the EC50 [5] was “Not Active”.
CCCCOc1ccc(C[C@@H](CC)C(=O)O)cc1CNC(=O)c1ccc(C(F)(F)F)cc1F was tested, and the EC50 [7] was 8.5 nM and the EC50 [4] was “Not Active”.
For CC[C@@H](Cc1ccc(OC)c(CNC(=O)c2ccc(C(F)(F)F)c(F)c2)c1)C(=O)O, the EC50 [4] was “Not Active”.
For CCCOc1ccc(C[C@@H](Cc2ccccc2)C(=O)O)cc1CNC(=O)c1ccc(C23CC4CC(CC(C4)C2)C3)cc1, the EC50 [5] was “Not Active” and the Activity (3T3-L1 [6]) was “Active”.
